Assay results pooled from the literature.
Compare with care: the assays were run in different laboratories.
Effect on: cell growth or viability

Compound	cell line	assay	conditions	quantity	result
N.N.[Cl][Pt][Cl]	MDA-MB-231	MTT	72 h	GI50	4.18 µM
O=C(c1ccc(F)cc1)c1c[nH]c2ncc(-c3ccc(N4CCOCC4)nc3)cc12	MRC5	MTT	10 µM, 48 h	viability	68.1%
COc1cccc2c1C(=O)c1c(O)c3c(c(O)c1C2=O)C[C@@](O)(C(=O)CO)C[C@@H]3O[C@H]1C[C@H](N)[C@H](O)[C@H](C)O1	LLC-PK11	–	48 h	IC50	0.9 µg/mL
CCN1C(=O)SC[C@H]1[C@@]1(O)C[C@H]2C[C@@H](CC[C@H](C)/C=C\C=C\CC/C(C)=C\C(=O)O2)O1	MDA-MB-231	MTT	72 h	IC50	7.19 µM
CCCS(=O)(=O)Nc1ccc(F)c(C(=O)c2c[nH]c3ncc(Cl)cc23)c1F	A-375	–	–	EC50	0.03 µM
N.N.[Cl][Pt][Cl]	BEL-7404	MTT	48 h	IC50	13.1 µM
O=C(c1ccc(F)cc1)c1c[nH]c2ncc(-c3ccnc(N4CCOCC4)c3)cc12	MRC5	MTT	10 µM, 48 h	viability	89.4%
C/C1=C/C(=O)O[C@@H]2C[C@@H](CC[C@H](C)/C=C\C=C\CC1)O[C@@](OCCc1ccccc1)([C@@H]1CSC(=O)N1)C2	MDA-MB-231	MTT	72 h	IC50	2.71 µM
COc1cc2c(cc1OS(N)(=O)=O)CCN(Cc1cc(Br)c(OC)c(OC)c1)C2	MDA-MB-231	WST-1	96 h	GI50	0.03 µM
O=C(O)CCn1cc(C(=O)c2ccc(F)cc2)c2cc(-c3ccc(N4CCNCC4)nc3)cnc21	MRC5	MTT	10 µM, 48 h	viability	77.7%
CO[C@]1([C@@H]2CSC(=O)N2CCCO)C[C@H]2C[C@@H](CC[C@H](C)/C=C\C=C\CC/C(C)=C\C(=O)O2)O1	MDA-MB-231	MTT	72 h	IC50	> 50 µM
O=C(c1cccc(F)c1)c1c[nH]c2ncc(-c3ccc(N4CCNCC4)nc3)cc12	MRC5	MTT	10 µM, 48 h	viability	66.2%
C1COCCN1.COc1ccc(/C=C\c2cc(I)c(OC)c(I)c2)cc1OP(=O)(O)O	KM-20L2	SRB	48 h	GI50	> 1 µg/mL
